Test results as given in ChEMBL document CHEMBL1131508, “Spiro[1H-indene-1,4'-piperidine] derivatives as potent and selective non-peptide human somatostatin receptor subtype 2 (sst2) agonists” (J Med Chem, 1998).

Legend:
Assay type in all cases: cell-based
[1] = molecular target: Somatostatin receptor type 2 (Homo sapiens, UniProt P30874); assay: Binding affinity towards human sst2 receptor expressed in CHO-K1 cells
In short: (§1)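 Competitive radioligand binding. Each point was run in triplicate, and each compound was tested in at least two separate experiments.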

[2] = molecular target: Somatostatin receptor type 1 (Homo sapiens, UniProt P30872); assay: Binding affinity towards human sst1 receptor expressed in CHO-K1 cells; in short: as §1
[3] = molecular target: Somatostatin receptor type 4 (Homo sapiens, UniProt P31391); assay: Binding affinity towards human sst4 receptor expressed in CHO-K1 cells; in short: as §1
[4] = molecular target: Somatostatin receptor type 3 (Homo sapiens, UniProt P32745); assay: Binding affinity towards human sst3 receptor expressed in CHO-K1 cells; in short: as §1
[5] = molecular target: Somatostatin receptor type 5 (Homo sapiens, UniProt P35346); assay: Binding affinity towards human sst5 receptor expressed in CHO-K1 cells
In short: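 Radioligand was labelled SRIF28. Points were run in triplicate, with at least two independent experiments per compound.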

Chain of Somatostatin receptor type 2 (P30874 whole entry): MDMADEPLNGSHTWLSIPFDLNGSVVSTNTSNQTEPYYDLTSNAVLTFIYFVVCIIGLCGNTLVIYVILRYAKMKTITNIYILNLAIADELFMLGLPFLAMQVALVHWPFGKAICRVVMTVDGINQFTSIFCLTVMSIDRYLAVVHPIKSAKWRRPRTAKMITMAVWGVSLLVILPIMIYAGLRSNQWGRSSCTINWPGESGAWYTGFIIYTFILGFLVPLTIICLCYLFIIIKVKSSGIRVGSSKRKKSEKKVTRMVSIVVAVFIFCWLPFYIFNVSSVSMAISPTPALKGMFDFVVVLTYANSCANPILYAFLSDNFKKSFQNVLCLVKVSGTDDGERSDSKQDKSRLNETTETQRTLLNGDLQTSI
Chain of Somatostatin receptor type 3 (P32745 whole entry): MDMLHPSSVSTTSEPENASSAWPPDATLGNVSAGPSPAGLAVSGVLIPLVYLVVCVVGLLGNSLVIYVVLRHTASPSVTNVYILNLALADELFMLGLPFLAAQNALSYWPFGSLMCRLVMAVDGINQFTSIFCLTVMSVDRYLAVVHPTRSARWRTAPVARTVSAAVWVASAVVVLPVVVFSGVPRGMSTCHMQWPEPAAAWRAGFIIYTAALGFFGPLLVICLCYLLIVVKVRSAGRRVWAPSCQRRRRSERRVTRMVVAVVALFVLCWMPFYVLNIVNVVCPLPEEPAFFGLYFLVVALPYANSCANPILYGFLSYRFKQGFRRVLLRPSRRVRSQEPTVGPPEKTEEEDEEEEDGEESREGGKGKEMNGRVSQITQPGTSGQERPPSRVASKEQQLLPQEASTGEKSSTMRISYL
Chain of Somatostatin receptor type 1 (P30872 whole entry): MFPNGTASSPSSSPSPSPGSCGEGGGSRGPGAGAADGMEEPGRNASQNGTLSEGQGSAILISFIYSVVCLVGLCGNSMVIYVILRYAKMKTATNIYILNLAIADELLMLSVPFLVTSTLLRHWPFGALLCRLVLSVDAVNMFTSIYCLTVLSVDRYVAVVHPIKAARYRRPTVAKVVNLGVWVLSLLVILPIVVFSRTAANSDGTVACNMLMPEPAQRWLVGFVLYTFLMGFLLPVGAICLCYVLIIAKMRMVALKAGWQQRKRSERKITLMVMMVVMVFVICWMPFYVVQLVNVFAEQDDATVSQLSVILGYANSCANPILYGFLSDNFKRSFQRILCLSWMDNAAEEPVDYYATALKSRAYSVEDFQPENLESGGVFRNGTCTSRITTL
Chain of Somatostatin receptor type 5 (P35346 whole entry): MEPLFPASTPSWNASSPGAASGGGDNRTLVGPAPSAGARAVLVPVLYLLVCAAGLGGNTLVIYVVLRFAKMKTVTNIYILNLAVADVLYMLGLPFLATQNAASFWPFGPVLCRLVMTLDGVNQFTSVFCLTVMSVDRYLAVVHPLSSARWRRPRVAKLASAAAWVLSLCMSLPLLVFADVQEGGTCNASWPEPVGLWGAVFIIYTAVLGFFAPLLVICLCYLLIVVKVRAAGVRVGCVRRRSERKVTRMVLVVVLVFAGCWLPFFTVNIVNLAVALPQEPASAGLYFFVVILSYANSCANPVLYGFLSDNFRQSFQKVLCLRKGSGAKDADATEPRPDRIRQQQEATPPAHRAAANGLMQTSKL
Chain of Somatostatin receptor type 4 (P31391 whole entry): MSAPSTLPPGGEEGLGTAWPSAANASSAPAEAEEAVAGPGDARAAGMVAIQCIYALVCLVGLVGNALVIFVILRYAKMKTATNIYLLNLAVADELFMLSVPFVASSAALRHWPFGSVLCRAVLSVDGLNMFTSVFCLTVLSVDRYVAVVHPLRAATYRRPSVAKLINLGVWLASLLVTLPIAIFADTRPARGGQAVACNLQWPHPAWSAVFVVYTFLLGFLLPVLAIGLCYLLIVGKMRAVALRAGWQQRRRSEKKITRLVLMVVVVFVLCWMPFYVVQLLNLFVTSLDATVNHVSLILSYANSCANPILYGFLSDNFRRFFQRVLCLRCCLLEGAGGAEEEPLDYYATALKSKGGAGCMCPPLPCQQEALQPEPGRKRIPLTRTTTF

| Compound | Ki [1] [µM] | Ki [2] [µM] | Ki [3] [µM] | Ki [4] [µM] | Ki [5] [µM] |
| --- | --- | --- | --- | --- | --- |
| NCCCCCNC(=O)[C@@H](Cc1c[nH]c2ccccc12)NC(=O)N1CCC2(C=Cc3ccccc32)CC1 | 0.046 | 5.38 | 6.84 | 2.57 | > 10 |
| NCCCCNC(=O)C(Cc1c[nH]c2ccccc12)NC(=O)N1CCC2(C=Cc3ccccc32)CC1 (centres undefined) | – | 4.26 | > 10 | 5.69 | > 10 |
| NCCCCCCNC(=O)[C@H](Cc1c[nH]c2ccccc12)NC(=O)N1CCC2(C=Cc3ccccc32)CC1 | 0.225 | – | – | – | – |
| NC[C@H]1CCC[C@@H](CNC(=O)[C@H](Cc2c[nH]c3ccccc23)NC(=O)N2CCC3(C=Cc4ccccc43)CC2)C1 | 0.02 | 2.43 | 2.18 | 3.69 | 3.32 |
| NC[C@@H]1CCC[C@H](CNC(=O)[C@H](Cc2c[nH]c3ccccc23)NC(=O)N2CCC3(C=Cc4ccccc43)CC2)C1 | 0.0016 | 1.74 | 2 | 2.95 | 4.47 |
| C[C@@H](O)[C@@H]1NC(=O)[C@H](Cc2ccccc2)NC(=O)[C@@H]2CCCN2C(=O)[C@H](Cc2ccc(O)cc2)NC(=O)[C@@H](Cc2c[nH]c3ccccc23)NC(=O)[C@H](CCCCN)NC1=O (stereo in doubt) | 0.0005 | – | – | – | – |

Continued by falling Ki [1], values first:

| Ki [1] [µM] | Ki [2] [µM] | Ki [3] [µM] | Ki [4] [µM] | Ki [5] [µM] | Compound |
| --- | --- | --- | --- | --- | --- |
| 1.11 | – | – | – | – | NCCCCC(NC(=O)[C@H](Cc1c[nH]c2ccccc12)NC(=O)N1CCC2(C=Cc3ccccc32)CC1)C(=O)O (some centres undefined) |
| 0.815 | – | – | – | – | NCCCNC(=O)[C@H](Cc1c[nH]c2ccccc12)NC(=O)N1CCC2(C=Cc3ccccc32)CC1 |
| 0.053 | – | – | – | – | NCCCCC(NC(=O)[C@@H](Cc1c[nH]c2ccccc12)NC(=O)N1CCC2(C=Cc3ccccc32)CC1)C(N)=O (some centres undefined) |
| 0.004 | 0.537 | 2.48 | 3.61 | 5.02 | NCC1CCCC(CNC(=O)[C@H](Cc2c[nH]c3ccccc23)NC(=O)N2CCC3(C=Cc4ccccc43)CC2)C1 (some centres undefined) |
